Experimental data taken from ChEMBL document CHEMBL3877241 (J Med Chem, 2016).
pIC50: −log10 of the molar value.

Tests used:
[1] = molecular target: T1, Protein deacetylase HDAC6 (Homo sapiens, UniProt Q9UBN7); experiment: Inhibition of full length human recombinant N-terminal GST-tagged HDAC6 (1 to 1215 residues) expressed in sf9 cells preincubated with enzyme followed by fluorogenic Arg-His-Lys-Lys(Ac)-AMC substrate addition measured after 2 hrs by fluorescence assay
T1 sequence (Q9UBN7 whole entry): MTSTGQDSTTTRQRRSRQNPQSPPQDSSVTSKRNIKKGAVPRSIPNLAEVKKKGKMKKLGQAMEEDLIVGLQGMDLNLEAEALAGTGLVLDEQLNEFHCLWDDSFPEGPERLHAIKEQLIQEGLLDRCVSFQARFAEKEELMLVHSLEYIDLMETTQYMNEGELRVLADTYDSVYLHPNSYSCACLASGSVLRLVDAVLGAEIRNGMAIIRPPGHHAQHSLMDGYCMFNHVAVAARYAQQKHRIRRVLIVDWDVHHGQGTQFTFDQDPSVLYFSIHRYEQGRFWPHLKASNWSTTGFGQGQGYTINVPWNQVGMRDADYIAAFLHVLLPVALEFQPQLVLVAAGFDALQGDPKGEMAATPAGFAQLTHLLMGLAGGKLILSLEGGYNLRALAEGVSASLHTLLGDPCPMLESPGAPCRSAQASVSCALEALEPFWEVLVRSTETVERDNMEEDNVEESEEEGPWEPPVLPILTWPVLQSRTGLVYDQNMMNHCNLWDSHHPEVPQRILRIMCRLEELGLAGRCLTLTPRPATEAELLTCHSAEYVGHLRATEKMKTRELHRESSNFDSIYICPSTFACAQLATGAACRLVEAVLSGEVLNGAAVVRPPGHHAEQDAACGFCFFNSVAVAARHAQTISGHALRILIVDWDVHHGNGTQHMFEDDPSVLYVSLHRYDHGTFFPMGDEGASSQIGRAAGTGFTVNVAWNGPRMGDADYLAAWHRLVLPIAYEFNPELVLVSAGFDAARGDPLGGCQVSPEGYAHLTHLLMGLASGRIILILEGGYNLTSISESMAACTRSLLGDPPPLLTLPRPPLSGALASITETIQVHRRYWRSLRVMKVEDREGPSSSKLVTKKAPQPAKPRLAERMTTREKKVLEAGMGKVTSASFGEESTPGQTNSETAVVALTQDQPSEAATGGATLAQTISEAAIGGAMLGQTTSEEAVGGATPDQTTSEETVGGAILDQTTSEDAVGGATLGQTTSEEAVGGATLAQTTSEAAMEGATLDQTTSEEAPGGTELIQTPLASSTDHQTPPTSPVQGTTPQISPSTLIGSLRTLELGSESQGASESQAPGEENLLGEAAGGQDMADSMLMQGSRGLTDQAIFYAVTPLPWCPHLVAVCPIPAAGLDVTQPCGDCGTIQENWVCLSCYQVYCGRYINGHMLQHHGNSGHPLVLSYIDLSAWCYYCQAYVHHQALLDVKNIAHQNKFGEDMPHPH

[2] = molecular target: T2, Tyrosine-protein kinase JAK2 (Homo sapiens, UniProt O60674); experiment: Inhibition of JAK2 (unknown origin) preincubated for 20 mins followed by [33P]ATP addition measured after 120 mins by Hotspot assay
T2 sequence (O60674 whole entry): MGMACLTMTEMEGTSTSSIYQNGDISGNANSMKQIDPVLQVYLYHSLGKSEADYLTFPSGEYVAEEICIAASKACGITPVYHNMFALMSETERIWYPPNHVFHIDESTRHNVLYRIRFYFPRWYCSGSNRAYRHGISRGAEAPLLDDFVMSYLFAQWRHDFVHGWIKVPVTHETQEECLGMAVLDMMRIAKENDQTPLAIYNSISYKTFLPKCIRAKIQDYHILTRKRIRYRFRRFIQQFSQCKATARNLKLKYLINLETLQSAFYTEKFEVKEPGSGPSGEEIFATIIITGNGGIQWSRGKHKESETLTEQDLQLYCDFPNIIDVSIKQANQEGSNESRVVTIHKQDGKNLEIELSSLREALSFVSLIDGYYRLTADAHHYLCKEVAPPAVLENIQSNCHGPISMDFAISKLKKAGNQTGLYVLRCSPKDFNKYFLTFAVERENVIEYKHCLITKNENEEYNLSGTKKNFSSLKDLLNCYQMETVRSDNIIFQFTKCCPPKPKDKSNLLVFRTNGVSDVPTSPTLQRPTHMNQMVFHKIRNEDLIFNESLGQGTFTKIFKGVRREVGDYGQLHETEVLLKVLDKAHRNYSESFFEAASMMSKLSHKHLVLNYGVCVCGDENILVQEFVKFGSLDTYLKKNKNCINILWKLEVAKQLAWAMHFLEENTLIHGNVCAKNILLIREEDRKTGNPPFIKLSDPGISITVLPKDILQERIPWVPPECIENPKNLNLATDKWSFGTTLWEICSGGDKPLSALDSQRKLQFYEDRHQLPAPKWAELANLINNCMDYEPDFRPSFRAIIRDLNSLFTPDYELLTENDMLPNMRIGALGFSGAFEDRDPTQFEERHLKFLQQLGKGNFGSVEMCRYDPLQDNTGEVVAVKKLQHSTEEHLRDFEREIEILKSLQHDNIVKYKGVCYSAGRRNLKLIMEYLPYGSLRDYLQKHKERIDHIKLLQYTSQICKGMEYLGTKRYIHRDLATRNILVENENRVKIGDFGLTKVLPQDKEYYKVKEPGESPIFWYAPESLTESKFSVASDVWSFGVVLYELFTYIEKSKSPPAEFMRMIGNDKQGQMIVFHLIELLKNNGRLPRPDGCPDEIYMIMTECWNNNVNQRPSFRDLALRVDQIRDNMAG

[3] = Antiproliferative activity against human PC3 cells after 72 hrs by MTT assay; format: functional, cell-based; conditions: PC-3, 72 h
[4] = Antiproliferative activity against human Jurkat cells; format: functional, cell-based
[5] = Antiproliferative activity against human MCF7 cells after 72 hrs by MTT assay; format: functional, cell-based; conditions: MCF7, 72 h
[6] = Antiproliferative activity against human HL60 cells; format: functional, cell-based; conditions: HL-60
cells = format: functional, cell-based; conditions: Homo sapiens, HEL 92.1.7, 36 h
[7] = Antiproliferative activity against human MDA-MB-231 cells after 72 hrs by MTT assay; format: functional, cell-based; conditions: MDA-MB-231, 72 h
[8] = Antiproliferative activity against human HCT116 cells after 72 hrs by MTT assay; format: functional, cell-based; conditions: HCT-116, 72 h
How it was run: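 MTT viability after 72 h exposure. Cells seeded at 2500/well and left 24 h before compound addition; DMSO at 0.5% v/v final. MTT added in FBS-free medium for 3 h at 37 °C, formazan dissolved in DMSO, absorbance read at 570 nm. IC50 from a sigmoidal fit of % viability vs log concentration; triplicates on separate occasions using two different stock solutions.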

[9] = molecular target: T2, Tyrosine-protein kinase JAK2; experiment: Inhibition of JAK2 (unknown origin)
Histone deacetylase 1 = Histone deacetylase 1 (Homo sapiens, UniProt Q13547); experiment: Inhibition of full length human recombinant C-terminal FLAG/His-tagged HDAC1 (1 to 482 residues) expressed in sf21 cells preincubated with enzyme followed by fluorogenic Arg-His-Lys-Lys(Ac)-AMC substrate addition measured after 2 hrs by fluorescence assay
Chain of Histone deacetylase 1 (Q13547 whole entry, the tested form may be a part): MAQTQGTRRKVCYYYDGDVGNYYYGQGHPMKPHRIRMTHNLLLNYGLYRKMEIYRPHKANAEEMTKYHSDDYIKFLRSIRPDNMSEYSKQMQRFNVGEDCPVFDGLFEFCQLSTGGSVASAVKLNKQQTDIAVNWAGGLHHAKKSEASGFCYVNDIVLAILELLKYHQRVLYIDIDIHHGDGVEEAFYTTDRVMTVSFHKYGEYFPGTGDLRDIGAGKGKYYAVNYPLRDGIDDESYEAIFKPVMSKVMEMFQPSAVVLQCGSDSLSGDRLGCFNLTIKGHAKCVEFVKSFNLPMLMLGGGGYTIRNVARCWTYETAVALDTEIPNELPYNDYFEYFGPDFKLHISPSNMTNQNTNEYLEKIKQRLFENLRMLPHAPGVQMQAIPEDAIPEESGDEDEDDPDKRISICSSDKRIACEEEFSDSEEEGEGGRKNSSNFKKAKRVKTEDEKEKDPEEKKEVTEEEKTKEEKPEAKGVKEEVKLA

[10] = Apparent intrinsic clearance in rat liver microsomes at 3 uM preincubated for 5 mins followed by NADPH addition measured after 45 mins by LC-MS/MS analysis; format: ADME; conditions: read-out: CLH(app)
How it was run: (§1)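 Male and female rat liver microsomes (0.3 mg protein/mL final) with compound at 3 μM final in 0.1 M phosphate buffer pH 7.4. Preincubated 5 min at 37 °C, then started with NADPH (1 mM final). Sampled at 0, 5, 10, 15, 30 and 45 min and quenched with cold acetonitrile containing internal standard. Read by LC-MS/MS; run in triplicate; midazolam (3 μM) as positive control.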

[11] = Antiproliferative activity against mouse TAMH cells after 24 hrs by CellTiter-Glo assay; format: ADME, cell-based
[12] = Half life in rat liver microsomes at 3 uM preincubated for 5 mins followed by NADPH addition by LC-MS/MS analysis; format: ADME; how it was run: as §1
[13] = Therapeutic index, ratio of IC50 for mouse TAMH cells to IC50 for human cancer cells; conditions: cancer cell lines
[14] = molecular target: T3, Protein deacetylase HDAC6 (Homo sapiens) (UniProt Q9UBN7); experiment: Inhibition of full length human recombinant N-terminal GST-tagged HDAC6 (1 to 1215 residues) expressed in sf9 cells at 10 uM preincubated with enzyme followed by fluorogenic Arg-His-Lys-Lys(Ac)-AMC substrate addition measured after 2 hrs by fluorescence assay relative to control
T3 sequence (whole entry): T1 sequence (Q9UBN7 whole entry)

[15] = Antiproliferative activity against human OPM2 cells after 48 hrs by CellTiter-Glo assay; format: functional, cell-based; conditions: OPM-2, 48 h
How it was run: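 OPM2 grown in RPMI 1640 with 10% FBS and penicillin/streptomycin at 37 °C, 5% CO2. Treated at 25,000 cells/well in triplicate for 48 h. Viability read by CellTiter-Glo luminescence. IC50 taken from a sigmoidal fit of % viability vs log concentration.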

SMILES	pIC50 [1]	pIC50 [2]	pIC50 [3]	pIC50 [5]	pIC50 [7]	pIC50 [8]	also measured
O=C(NO)c1ccc(OCCOc2ccc3cc2COC/C=C/COCc2cccc(c2)-c2ccnc(n2)N3)cc1	7.18	8.90	5.80	–	–	–	–
CN1CCc2c(c3ccccc3n2Cc2ccc(C(=O)NO)cc2)C1 [TUBASTATIN A]	–	–	5.07	5.43	4.98	5.70	pIC50 [4]: < 5.40; pIC50 [6]: < 5.40; pIC50 (cells): < 5.70
O=C(CCCCCCC(=O)Nc1ccc(NCCOc2ccc3cc2COC/C=C/COCc2cccc(c2)-c2ccnc(n2)N3)cc1)NO	8.64	7.52	< 4.00	–	5.46	–	pIC50 [4]: < 5.40; pIC50 [6]: < 5.40; pIC50 (cells): < 5.70
O=C(CCCCCCCOc1ccc2cc1COC/C=C/COCc1cccc(c1)-c1ccnc(n1)N2)NO	7.80	8.30	5.00	5.02	5.19	5.21	pIC50 [4]: 5.61; CLint scaled at 3 µM [10]: 12 to 13.5 L/h/kg; pIC50 [11]: 5.28; pIC50 [6]: < 5.40; half-life at 3 µM [12]: 21 to 23.4 min; pIC50 (cells): < 5.70; pIC50 (Histone deacetylase 1): 5.63; selectivity ratio [13]: 1.8
O=C(O)CCCCOc1ccc2cc1COC/C=C/COCc1cccc(c1)-c1ccnc(n1)N2	–	–	–	–	4.59	4.44	pIC50 [9]: > 7.41
O=C(NO)c1cccc(NCCOc2ccc3cc2COC/C=C/COCc2cccc(c2)-c2ccnc(n2)N3)c1	5.54	8.05	< 4.00	–	< 4.30	5.70	–
O=C(O)CCCCCCC(=O)Nc1ccc(NCCOc2ccc3cc2COC/C=C/COCc2cccc(c2)-c2ccnc(n2)N3)cc1	5.59	8.64	–	–	–	5.57	–
O=C(O)c1cccc(NCCOc2ccc3cc2COC/C=C/COCc2cccc(c2)-c2ccnc(n2)N3)c1	4.28	–	–	–	4.67	4.23	pIC50 [9]: > 7.41
O=C(NO)c1ccc(NCCOc2ccc3cc2COC/C=C/COCc2cccc(c2)-c2ccnc(n2)N3)cc1	6.40	8.77	5.34	5.42	5.06	5.49	–
O=C(CCCCCC(=O)Nc1ccc(NCCOc2ccc3cc2COC/C=C/COCc2cccc(c2)-c2ccnc(n2)N3)cc1)NO	8.60	8.16	< 4.00	–	–	–	pIC50 [4]: < 5.40; pIC50 [6]: < 5.40; pIC50 (cells): < 5.70
O=C(O)CCCCCC(=O)Nc1ccc(NCCOc2ccc3cc2COC/C=C/COCc2cccc(c2)-c2ccnc(n2)N3)cc1	–	–	–	–	–	–	inhibition [14]: 20 to 24%
O=C(CCCCCCC(=O)Nc1ccccc1)NO [VORINOSTAT]	–	–	–	–	–	5.73	pIC50 [6]: 5.64; pIC50 [15]: 5.54

Now from value to compound, other results behind:

pIC50 [1]	pIC50 [2]	SMILES	pIC50 [3]	pIC50 [5]	pIC50 [7]	pIC50 [8]	also measured
5.00	–	O=C(O)CCCCCCCOc1ccc2cc1COC/C=C/COCc1cccc(c1)-c1ccnc(n1)N2	4.64	4.56	4.77	5.09	pIC50 [9]: > 7.41
< 4.00	–	O=C(O)C1CCN(CCOc2ccc3cc2COC/C=C/COCc2cccc(c2)-c2ccnc(n2)N3)CC1	–	–	4.97	5.09	pIC50 [9]: > 7.41
6.29	–	O=C(CCCOc1ccc2cc1COC/C=C/COCc1cccc(c1)-c1ccnc(n1)N2)NO	5.34	5.56	5.23	5.44	pIC50 (Histone deacetylase 1): 5.62
7.55	8.37	O=C(CCCCCOc1ccc2cc1COC/C=C/COCc1cccc(c1)-c1ccnc(n1)N2)NO	5.09	5.32	5.09	5.59	pIC50 [4]: 5.54; pIC50 [6]: < 5.40; pIC50 (cells): < 5.70; pIC50 (Histone deacetylase 1): 5.39
4.35	–	O=C(O)CCCCCOc1ccc2cc1COC/C=C/COCc1cccc(c1)-c1ccnc(n1)N2	–	–	4.70	4.39	pIC50 [9]: > 7.41
6.97	8.61	O=C(CCCCOc1ccc2cc1COC/C=C/COCc1cccc(c1)-c1ccnc(n1)N2)NO	5.00	5.10	4.90	5.85	pIC50 (Histone deacetylase 1): 5.51
6.05	9.01	O=C(NO)C1CCN(CCOc2ccc3cc2COC/C=C/COCc2cccc(c2)-c2ccnc(n2)N3)CC1	5.55	5.77	5.47	5.92	–
< 4.00	–	O=C(O)c1ccc(OCCOc2ccc3cc2COC/C=C/COCc2cccc(c2)-c2ccnc(n2)N3)cc1	–	–	4.27	4.53	pIC50 [9]: > 7.41
5.55	8.59	O=C(O)CCCCCCOc1ccc2cc1COC/C=C/COCc1cccc(c1)-c1ccnc(n1)N2	5.06	4.70	4.92	5.22	–
–	7.33	O=C(O)CCCOc1ccc2cc1COC/C=C/COCc1cccc(c1)-c1ccnc(n1)N2	–	–	4.27	3.91	–
4.19	> 7.41	O=C(O)c1ccc(NCCOc2ccc3cc2COC/C=C/COCc2cccc(c2)-c2ccnc(n2)N3)cc1	–	–	4.34	–	–
